According to ChEMBL document CHEMBL1150617, “New and biologically active imidazole alkaloids from two sponges of the genus Leucetta” (2002):
≈ marks a conversion by molar mass, not a printed value. Calls of active or inactive are those of the source. No cut-off for these calls is given here.

Assays:
[1] = tested on: Microbotryum violaceum; assay: Antifungal activity against Microbotryum violaceum at 50 ug; assay type: functional, organism-based
Procedure, shortened: (§1)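 Agar diffusion assay against bacteria (Bacillus megaterium, Escherichia coli), fungi (Microbotryum violaceum, Eurotium repens, Mycotypha microsporum) and the green microalga Chlorella fusca.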

[2] = tested on: [Chlorella] fusca; assay: Antialgal activity against 'Chlorella' fusca at 50 ug; assay type: functional, organism-based; details: Scenedesmus fuscus; procedure, shortened: as §1
[3] = tested on: Escherichia coli; assay: Antibacterial activity against Escherichia coli at 50 ug; assay type: functional, organism-based; procedure, shortened: as §1
[4] = tested on: Mycotypha microspora; assay: Antifungal activity against Mycotypha microspora at 50 ug; assay type: functional, organism-based; procedure, shortened: as §1
[5] = tested on: Aspergillus pseudoglaucus; assay: Antifungal activity against Eurotium repens at 50 ug; assay type: functional, organism-based; procedure, shortened: as §1
[6] = tested on: Priestia megaterium; assay: Antibacterial activity against Bacillus megaterium at 50 ug; assay type: functional, organism-based; procedure, shortened: as §1
[7] = Cytotoxicity against human HM02 cells; assay type: functional
Procedure, shortened: (§2)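 Cytotoxicity run to NCI standards on the human tumour lines HM02 (stomach carcinoma), HepG2 (liver carcinoma) and Huh7 (liver carcinoma with mutated p53).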

[8] = tested on: Huh-7; assay: Cytotoxicity against human HuH7 cells; assay type: functional; procedure, shortened: as §2
[9] = tested on: HepG2; assay: Cytotoxicity against human HepG2 cells; assay type: functional; procedure, shortened: as §2

For `COc1ccc(Cc2[nH]c(=N)n(C)c2Cc2cc(O)c(OC)c(O)c2)cc1`, which Activity [1] is on record?
Its Activity is “inactive”.

What about the Activity [2] of the same compound?
The Activity was “inactive”.

And the Activity [3]?
Its Activity is “inactive”.

What about the Activity [4] of the same compound?
Its Activity is “inactive”.

And the Activity [5]?
The Activity was “inactive”.

What about the Activity [6] of the same compound?
The Activity was “inactive”.

With `COc1ccc(Cc2[nH]c(=N)n(C)c2Cc2ccc(O)cc2)cc1` as the compound, how does the Activity [1] read?
Its Activity is “inactive”.

What about the Activity [2] of the same compound?
Its Activity is “inactive”.

And the Activity [3]?
The Activity was “inactive”.

What about the Activity [4] of the same compound?
The Activity was “inactive”.

What about the Activity [5] of the same compound?
The Activity was “inactive”.

What about the Activity [6] of the same compound?
The Activity was “inactive”.

For `COc1ccc(Cc2cn(Cc3ccc(O)cc3)c(=N)n2C)cc1`, which Activity [1] is on record?
Its Activity is “inactive”.

And the Activity [2]?
The Activity was “inactive”.

What about the Activity [3] of the same compound?
The Activity was “inactive”.

And the Activity [4]?
Its Activity is “inactive”.

What about the Activity [5] of the same compound?
The Activity was “inactive”.

What about the Activity [6] of the same compound?
The Activity was “inactive”.

Which Activity [1] does the source give for `COc1ccc(Cn2cc(Cc3ccc(OC)c(OC)c3)nc2/N=C2/NC(=O)N(C)C2=O)cc1` [ISONAAMIDINE E] here?
Its Activity is “inactive”.

What about the Activity [2] of the same compound?
The Activity was “inactive”.

And the Activity [3]?
The Activity was “inactive”.

What about the Activity [4] of the same compound?
Its Activity is “inactive”.

What about the GI50 [7] of the same compound?
Its GI50 is 7 µg/mL (≈ 15.1 µM).

And the GI50 [8]?
Its GI50 is 1.3 µg/mL (≈ 2.8 µM).

And the Activity [5]?
Its Activity is “inactive”.

And the Activity [6]?
The Activity was “inactive”.

And the GI50 [9]?
Its GI50 is 7 µg/mL (≈ 15.1 µM).

Which Activity [1] does the source give for `COc1ccc(Cn2cc(Cc3ccc(OC)c(OC)c3)nc2N)cc1` [ISONAAMINE C] here?
Its Activity is “inactive”.

And the Activity [2]?
The Activity was “inactive”.

And the Activity [3]?
Its Activity is “inactive”.

What about the Activity [4] of the same compound?
Its Activity is “inactive”.

What about the GI50 [7] of the same compound?
Its GI50 is 5.3 µg/mL (≈ 15 µM).

And the GI50 [8]?
Its GI50 is 2.1 µg/mL (≈ 5.94 µM).

What about the Activity [5] of the same compound?
The Activity was “inactive”.

And the Activity [6]?
Its Activity is “inactive”.

And the GI50 [9]?
Its GI50 is 2.2 µg/mL (≈ 6.22 µM).
